Results as given in ChEMBL document CHEMBL1255309, “Relationship between antimalarial activity and heme alkylation for spiro- and dispiro-1,2,4-trioxolane antimalarials” (Antimicrob Agents Chemother, 2008).

Key:
[1] = Induction of heme alkylation of Fe(II) heme assessed as loss of heme at 10 uM in presence of 50% ACN-H2O with excess sodium dithionite under argon at 20 degC by spectrophotometry
Summary of the method: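 Fe(II) heme (10 μM final; hemin reduced by excess sodium dithionite) in 50% ACN-water under continuous argon, 20°C, stirred; reaction started with peroxide at 10 μM final. Soret absorbance (418 nm) read every 0.1 s, converted to heme concentration via linear calibration (ε = 1.26 × 10⁵ M⁻¹ cm⁻¹); heme loss measured at completion (t = 30 s). n = 3.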

[2] = Induction of heme alkylation of Fe(II) heme assessed as adduct A472 absorbance change at completion of reaction at 10 uM in presence of 50% ACN-H2O with excess sodium dithionite under argon at 20 degC by spectrophotometry
Summary of the method: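 Reduced heme made from hemin (10 μM final) in 50% ACN-water (from 0.5 mM stock in 0.1 M NaOH) with excess sodium dithionite, argon-purged sealed cell, stirred at 20°C; peroxide added to 10 μM final. Product formation followed as A472, normalized to initial 418 nm heme absorbance; taken at completion (t = 30 s). n = 3.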

[3] = tested on: Plasmodium falciparum; assay: Antimalarial activity against chloroquine-resistant Plasmodium falciparum K1; type: functional, organism-based

NC[C@H]1CC[C@]2(CC1)OOC1(O2)C2CC3CC(C2)CC1C3 (stereo partly drawn)
inhibition [1]: 83%
deltaA [2]: 0.87

C[C@@]1(c2ccccc2)OOC2(O1)C1CC3CC(C1)CC2C3 (stereo partly drawn)
inhibition [1]: 67%
IC50 [3]: 0.01 µM
deltaA [2]: 0.63

O=S(=O)(O)OC[C@H]1CC[C@]2(CC1)OO[C@]1(O2)C2CC3CC(C2)CC1C3
inhibition [1]: 81%
IC50 [3]: 0.25 µM
deltaA [2]: 0.85

Clc1ccc([C@H]2CC[C@]3(CC2)OO[C@]2(O3)C3CC4CC(C3)CC2C4)cc1
inhibition [1]: 84%
IC50 [3]: 0.02 µM
deltaA [2]: 0.84

O=C1C2CC3CC1CC(C2)[C@]31OO[C@@]2(CCCCC2)O1
inhibition [1]: 61%
IC50 [3]: 0.02 µM
deltaA [2]: 0.57

C[C@@H]1CC[C@H]2[C@@H](C)C(=O)O[C@@H]3O[C@@]4(C)CC[C@@H]1[C@]32OO4
inhibition [1]: 15%
deltaA [2]: 0.12

OC[C@H]1CC[C@]2(CC1)OO[C@]1(O2)C2CC3CC(C2)CC1C3
inhibition [1]: 83%
IC50 [3]: 0.0028 µM
deltaA [2]: 0.89

c1ccc([C@@H]2OOC3(O2)C2CC4CC(C2)CC3C4)cc1 (stereo partly drawn)
inhibition [1]: 16%
IC50 [3]: 1.5 µM
deltaA [2]: 0.13

O=C1CCC2(CC1)OOC1(O2)C2CC3CC(C2)CC1C3 (stereo not drawn)
inhibition [1]: 81%
IC50 [3]: 0.0017 µM
deltaA [2]: 0.88

CC(C)(O)[C@H]1CC[C@]2(CC1)OO[C@]1(O2)C2CC3CC(C2)CC1C3
inhibition [1]: 30%
IC50 [3]: 0.21 µM
deltaA [2]: 0.23

CO[C@H]1O[C@@H]2O[C@@]3(C)CC[C@H]4[C@H](C)CC[C@@H]([C@H]1C)[C@@]24OO3
inhibition [1]: 24%

CC1(C)CC[C@]2(CC1)OO[C@]1(O2)C2CC3CC(C2)CC1C3
inhibition [1]: 82%
IC50 [3]: 0.0079 µM
deltaA [2]: 0.77

CCC[C@H]1CC[C@]2(CC1)OO[C@]1(O2)C2CC3CC(C2)CC1C3
inhibition [1]: 85%
IC50 [3]: 0.0036 µM
deltaA [2]: 0.8

c1ccc(C2(c3ccccc3)CCC3(CC2)OOC2(O3)C3CC4CC(C3)CC2C4)cc1 (stereo not drawn)
inhibition [1]: 11%
deltaA [2]: 0.1

C[C@H]1[C@@H](O)O[C@@H]2O[C@@]3(C)CC[C@H]4[C@H](C)CC[C@@H]1[C@@]24OO3 [ARTENIMOL]
inhibition [1]: 28%
IC50 [3]: 0.00077 µM
deltaA [2]: 0.22

C[C@H]1[C@H](OC(=O)CCC(=O)O)O[C@@H]2O[C@@]3(C)CC[C@H]4[C@H](C)CC[C@@H]1[C@@]24OO3 [ARTESUNATE]
inhibition [1]: 44%
IC50 [3]: 0.0032 µM
deltaA [2]: 0.39

O=C(O)C[C@H]1CC[C@]2(CC1)OO[C@]1(O2)C2CC3CC(C2)CC1C3
inhibition [1]: 83%
IC50 [3]: 0.11 µM
deltaA [2]: 0.87

O=C(O)[C@H]1CC[C@]2(CC1)OO[C@]1(O2)C2CC3CC(C2)CC1C3
inhibition [1]: 74%
IC50 [3]: 0.049 µM
deltaA [2]: 0.89

OC[C@H]1CC[C@@]2(CC1)OO[C@@]1(O2)C2CC3CC(C2)CC1C3
inhibition [1]: 83%
IC50 [3]: 0.0026 µM
deltaA [2]: 0.78

C1CC[C@]2(CC1)OO[C@]1(O2)C2CCCC1CCC2
inhibition [1]: 9%
IC50 [3]: 0.34 µM
deltaA [2]: 0.03

C1CCC2(CC1)OOC1(O2)C2CC3CC(C2)CC1C3 (stereo not drawn)
inhibition [1]: 86%
IC50 [3]: 0.0038 µM
deltaA [2]: 0.84

CC(C)(N)CNC(=O)C[C@H]1CC[C@]2(CC1)OO[C@]1(O2)C2CC3CC(C2)CC1C3
inhibition [1]: 83%
deltaA [2]: 0.89

CC(C)(C)[C@H]1CC[C@]2(CC1)OO[C@]1(O2)C2CC3CC(C2)CC1C3
inhibition [1]: 34%
IC50 [3]: 0.2 µM
deltaA [2]: 0.25

C1CCC2(CC1)OOC1(CCCCC1)O2
inhibition [1]: 17%
deltaA [2]: 0.03

c1ccc([C@H]2CC[C@]3(CC2)OO[C@]2(O3)C3CC4CC(C3)CC2C4)cc1
inhibition [1]: 77%
IC50 [3]: 0.0065 µM
deltaA [2]: 0.79
